Measured values from article PMC5783296 (SLAS discovery : advancing life sciences R & D, 2017).
Counter-ions that a name gives are not always drawn.

What was measured:
[1] = target: T1, interaction between NHP2L1 and U4 5′SL (Homo sapiens, UniProt P55769); test: TR-FRET HTS assay of NHP2L1-U4 interaction; assay type: binding; settings: for potency in dose response screening (IC50 ranking): dose responsive analysis, ten 1:3 dilutions, TR-FRET; for disruption of the interaction of U4 and NHP2L1: TR-FRET dose response, camptothecin derivatives
T1 sequence (P55769 1-128): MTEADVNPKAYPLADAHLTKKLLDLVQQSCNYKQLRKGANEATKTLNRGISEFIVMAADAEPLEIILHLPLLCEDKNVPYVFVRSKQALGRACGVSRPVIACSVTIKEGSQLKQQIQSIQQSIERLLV

[2] = target: T2, NHP2L1 U4 complex (Homo sapiens, UniProt P55769); test: Electrophoretic gel mobility shift assay; assay type: binding; settings: topotecan 0.2, 2, 20, 200 μM
T2 sequence (P55769 1-128): T1 sequence (P55769 1-128)
How it was run: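 Recombinant NHP2L1 (E. coli BL21(DE3), Ni-chelate then gel filtration) plus biotinylated U4 5′SL, ±test compound, 45 min at room temperature in 20 mM Tris-HCl pH 7.6, 150 mM NaCl, 0.1% Triton X-100, 2 mM DTT, 0.5 g/L tRNA. Run on 6% retardation gel, 0.5× TBE, 100 V, 60 min, then nylon transfer and chemiluminescent detection. Shifted band quantified by densitometry as % of complex without compound.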

[3] = target: T3, NHP2L1 protein (Homo sapiens, UniProt P55769); test: Surface plasmon resonance, immobilized NHP2L1; assay type: binding; settings: max 50μM, OneStep gradient injection, 20° C
T3 sequence (P55769 1-128): T1 sequence (P55769 1-128)

[4] = system: pre-mRNA splicing (pTN23 reporter) in HEK293 cells; test: pTN23 splicing reporter assay; assay type: cell-based, Human; settings: HEK293, topotecan 250nM, 24 hours
[5] = system: U4 5′ SL; test: 1D NMR titration of U4 5′SL; assay type: binding; settings: U4:topotecan 1:0 to 1:10
How it was run: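 Solution NMR at pH 5.0 (100 mM NaCl, 100 mM sodium phosphate, 10% D2O, 2% DMSO-d6). U4 5′SL at 100 μM with increasing test compound, monitored by 1D and 2D [1H,1H] TOCSY (60 ms mixing) and NOESY (100 ms mixing) spectra.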

[6] = system: U4 5′ SL; test: Surface plasmon resonance, immobilized U4 5′SL; assay type: binding; settings: max 50μM, OneStep gradient injection, 20° C
[7] = target: T2, NHP2L1 U4 complex; test: NMR of NHP2L1-U4 complex with topotecan; assay type: binding
How it was run: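 15N-labelled NHP2L1 was premixed 1:1 with unlabelled U4 5′SL in pH 5.0 phosphate buffer (100 mM NaCl, 10% D2O, 2% DMSO-d6), with backbone assigned from HNCA/HNCACB. Chemical shift perturbations were read from 2D [15N,1H] HSQC/TROSY at 64 scans, and at 400 scans for the 1:1:20 TROSY.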

[8] = target: T4, NHP2L1 (15.5K), His-tagged (UniProt P55769 1-128); test: TR-FRET
T4 sequence: T1 sequence (P55769 1-128)

`CC[C@@]1(O)C(=O)OCc2c1cc1n(c2=O)Cc2cc3cc(O)ccc3nc2-1` [10-OH-(S)-camptothecin] was tested, and the “potency in dose response screening (IC50 ranking)” value (“potency in dose response screening” below) [1] was “among the most potent inhibitors”.

`CC[C@@]1(O)C(=O)OCc2c1cc1n(c2=O)Cc2cc3c(CNC)c(O)ccc3nc2-1` [N-demethyl-topotecan, N-Desmethyl topotecan] was tested, and the “disruption of the interaction of U4 and NHP2L1” value (“disruption” below) [1] was “able to disrupt the interaction of U4 and NHP2L1”.

With `CCc1c2c(nc3ccc(O)cc13)-c1cc3c(c(=O)n1C2)COC(=O)[C@]3(O)CC` [SN-38] the “disruption” value [1] was “able to disrupt the interaction of U4 and NHP2L1” and the “potency in dose response screening” value [1] was “among the most potent inhibitors”.

In the case of `CC[C@@]1(O)C(=O)OCc2c1cc1n(c2=O)Cc2cc3ccccc3nc2-1` [camptothecin, (S)-camptothecin], the “disruption” value [1] is reported as “less effective at disrupting the NHP2L1 and U4 interaction”.

With `CCc1c2c(nc3ccc(OC(=O)N4CCC(N5CCCCC5)CC4)cc13)-c1cc3c(c(=O)n1C2)COC(=O)[C@]3(O)CC` [irinotecan] the “disruption” value [1] was “less effective at disrupting the NHP2L1 and U4 interaction”.

`CC[C@@]1(O)C(=O)OCc2c1cc1n(c2=O)Cc2cc3c(CN(C)C)c(O)ccc3nc2-1` [topotecan hydrochloride] was tested, and the inhibition at 15 µM ([1]; read-out: percentage of inhibition in primary screening) was 81.6%.

`CC[C@@]1(O)C(=O)OCc2c1cc1n(c2=O)Cc2cc3c(CN(C)C)c(O)ccc3nc2-1` [topotecan, Topotecan] was tested, and the “inhibition of NHP2L1-U4 5′SL shift” value [2] was “greater inhibition with increasing concentrations”, the “binding to NHP2L1 by SPR” value [3] was “markedly less binding to NHP2L1” and the “disruption” value [1] was “able to disrupt the interaction of U4 and NHP2L1”. For the same molecule, the “potency in dose response screening” value [1] was “among the most potent inhibitors”, the “splicing efficiency (ratio of luciferase to β-galactosidase activities)” value ([4]; p<0.001) was “significantly decreased splicing efficiency” and the β-galactosidase activities ([4]; p=0.4) was “without changing significantly β–galactosidase activities”. The “binding to U4 5′ SL by 1D NMR” value [5] was “binding of topotecan to U4 5′ SL was confirmed”, the “binding to U4 by SPR” value [6] was “binds to U4 in a time-dependent manner” and the “direct binding to NHP2L1-U4 complex by 1D NMR” value ([7]; 1D spectrum of complex) was “able to directly bind to the NHP2L1-U4 complex”. For the same molecule, the “displacement of NHP2L1 from U4 by 2D NMR” value ([7]; NHP2L1:U4:topotecan 1:1:20 (2mM topotecan)) was “displaces NHP2L1 from U4 only at high concentrations”.

B1: Cy5-U4 5'SL (structured_RNA)
RNA: AUCGUAGCCAAUGAGGUUUAUCCGAGGCGCGAU
In the case of B1, the Kd [8] is reported as 680 pM.
